Most compounds without a hit are left out; they make up all but 1.8% or so of the library.
NPY Y1 blocker – blocks the human neuropeptide Y Y1 receptor; inhibition, % at 3.6 µM; P25929; HEK293-CNG Y1 cells, membrane potential fluorescence; NPY at EC95, then isoproterenol; 200,000 tested, 1% active; AID 1040;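 active = inhibition above the campaign mean inhibition of all tested compounds plus 3 SD, cut at about 20% in these data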;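 note: 0% = DMSO wells given NPY plus isoproterenol and 100% = isoproterenol alone without NPY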
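System: HEK293 cells with Y1 receptor plus CNG channel / Probe or stimulus: NPY 25 nM then isoproterenol 1 µM plus Ro 20-1724 25 µM / Compound: one concentration, 3.6 µM, in 0.4% DMSO / Schedule: compound incubation 1 h at room temperature, readout 45 min post-stimulation / Measured by: membrane potential fluorescence / Read-out: % inhibition of NPY effect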
NPY2 pot ag – potentiators or agonists of human neuropeptide Y receptor Y2; P49146; cells expressing NPY-Y2, potentiator/agonist read-out; activation, % at 3.6 µM; 220,000 tested, 0.45% active; AID 1359; in the data active = activation above about 27%;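 note: cells stimulated with NPY near EC25 plus isoproterenol at EC100; 0% = vehicle plus submaximal agonist and 100% = vehicle plus saturating agonist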
Target sequence (P49146 whole entry, looked up): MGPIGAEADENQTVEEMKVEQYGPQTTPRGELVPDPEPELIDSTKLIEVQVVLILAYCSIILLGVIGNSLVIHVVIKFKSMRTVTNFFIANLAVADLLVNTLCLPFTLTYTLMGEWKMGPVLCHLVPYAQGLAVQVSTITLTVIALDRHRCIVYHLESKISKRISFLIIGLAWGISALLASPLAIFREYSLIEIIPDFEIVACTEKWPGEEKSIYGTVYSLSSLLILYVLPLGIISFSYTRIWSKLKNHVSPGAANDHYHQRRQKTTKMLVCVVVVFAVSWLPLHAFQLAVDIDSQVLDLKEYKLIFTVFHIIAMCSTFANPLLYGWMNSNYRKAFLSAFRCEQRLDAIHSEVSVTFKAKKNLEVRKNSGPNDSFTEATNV
NPY-Y1 PAM-ag – human NPY-Y1 potentiation or agonism, primary screen | P25929 | NPY-Y1 expressing cells, potentiator/agonist activation | activation, % at 3.6 µM | 220,000 tested, 0.37% active | AID 1304; in the data active = activation above about 33%, passing the limit was not always enough;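 note: cells stimulated with NPY at EC10 then isoproterenol at EC100; 0% = low agonist plus stimulus and 100% = saturating agonist plus stimulus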
NPY Y2 blocker – NPY-Y2 (human) receptor antagonism; P49146; NPY-Y2 expressing cells, antagonist mode; inhibition, % at 2.7 µM; 140,000 tested, 0.99% active; in the data active = inhibition above about 17%;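 note: 0% = vehicle with agonist challenge and 100% = reference antagonist with challenge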
NPY-Y1 pot conf – confirmation of human NPY-Y1 receptor potentiators or agonists. shares compounds with NPY-Y1 PAM-ag. cell-based NPY-Y1 potentiator/agonist assay. activation, % at 3.6 µM. 280 tested, 20% active. AID 1546;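 note: cells challenged with NPY at its EC10 plus isoproterenol stimulus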
NPY-Y2 counter – NPY-Y2 potentiation or agonism as NPY-Y1 counter-screen | 280 tested, 20% active | HEK293-CNG cells, membrane-potential fluorescence (FLIPR), 1536-well | activation, % at 3.6 µM | shares compounds with NPY-Y1 PAM-ag; in the data active = activation above about 33%
NPY-Y1 agonist – human NPY-Y1 agonism as potentiator counter-screen; shares compounds with NPY-Y1 PAM-ag; HEK293 Y1-CNGC, membrane potential fluorescence, agonist mode; activation, % at 3.6 µM; 280 tested, 50% active; AID 1697;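 active = percent activation above the mean of DMSO-only control wells plus 3 SD of those wells, cut at about 18% in these data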;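 note: cells challenged with isoproterenol plus Ro 20-1724 with no NPY in test wells; Y1 agonism lowers isoproterenol-driven cAMP and reduces probe fluorescence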
NPY-Y2 agonist – activates human NPY-Y2, counter-screen for NPY-Y1 hits | 280 tested, 67% active | activation, % at 3.6 µM | HEK293 Y2-CNGC, membrane potential fluorescence, agonist mode | shares compounds with NPY-Y1 PAM-ag;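 active = activation above the solvent-only control wells' mean plus 3 SD, cut at about 11% in these data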;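 note: 0% = DMSO with isoproterenol and 100% = 40 nM NPY maximal response; agonism lowers cAMP so well fluorescence drops in active wells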
CNGC counter – counter-screen for NPY-Y1 potentiators or agonists: CNG channel inhibitors | shares compounds with NPY-Y1 PAM-ag | HEK293-CNG parental, isoproterenol cAMP, membrane potential fluorescence | inhibition, % at 3.6 µM | 280 tested, 42% active;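 active = inhibition above the mean of stimulated solvent-only control wells plus 3 SD, cut at about 22% in these data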;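 note: 0% = isoproterenol-stimulated DMSO wells and 100% = unstimulated DMSO wells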
NPY-Y2 pot conf – confirmation of human NPY-Y2 receptor potentiators or agonists; shares compounds with NPY2 pot ag; cell-based NPY-Y2 potentiator/agonist assay; activation, % at 3.6 µM; 450 tested, 20% active; AID 1539; in the data active = activation above about 33%
NPY-Y1 potentiator – potentiates or activates NPY-Y1, counter-screen for NPY-Y2 hits. shares compounds with NPY2 pot ag. 450 tested, 20% active. Y1 HEK293-CNG cells, membrane potential fluorescence. activation, % at 3.6 µM;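 note: cells stimulated with submaximal NPY then isoproterenol with phosphodiesterase inhibitor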
NPY-Y1 ag 2 – human NPY-Y1 agonism as NPY-Y2 potentiator counter-screen; HEK293 Y1-CNGC, membrane potential fluorescence; shares compounds with NPY2 pot ag; 450 tested, 37% active; activation, % at 3.6 µM;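 active = activation above the mean of DMSO-only control wells plus 3 SD, cut at about 18% in these data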;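 note: cells stimulated with 1 µM isoproterenol plus the PDE inhibitor Ro 20-1724; 0% = isoproterenol with DMSO and no NPY and 100% = 40 nM NPY; Y1 agonists lower the membrane potential dye signal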
CNGC inhibitor – cyclic nucleotide gated channel inhibition as counter-screen | shares compounds with NPY2 pot ag | HEK293-CNG parental, isoproterenol cAMP, membrane potential fluorescence | inhibition, % at 3.6 µM | 450 tested, 32% active | AID 1703;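 active = inhibition above the control-well mean plus 3 SD of those wells, cut at about 22% in these data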;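 note: 0% = DMSO with isoproterenol and 100% = DMSO without isoproterenol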
Y2 agonist ctr – activates human NPY-Y2 receptor in potentiator counter-screen. shares compounds with NPY2 pot ag. HEK293 Y2/CNGC cells, membrane potential fluorescence, agonist mode. activation, % at 3.6 µM. 450 tested, 56% active;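 active = activation above the mean of solvent-only control wells plus 3 SD, cut at about 10% in these data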;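 note: cells stimulated by isoproterenol with no NPY added so direct agonism is tested; 0% = DMSO with isoproterenol alone and 100% = NPY at EC100 plus isoproterenol; agonism lowers probe fluorescence through less cAMP and CNG channel opening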
Starred values were filed as active, the others as inactive; . = no result given. Cut-off read from the data, not from the text of the source, unless noted: active = activation above about 45%; inactive = the rest.

SMILES	NPY Y1 blocker	NPY2 pot ag	NPY-Y1 PAM-ag	NPY Y2 blocker	NPY-Y1 pot conf	NPY-Y2 counter	NPY-Y1 agonist	NPY-Y2 agonist	CNGC counter	NPY-Y2 pot conf	NPY-Y1 potentiator	NPY-Y1 ag 2	CNGC inhibitor	Y2 agonist ctr
CC(C)(C)c1cc([N+](=O)[O-])cc(C(C)(C)C)c1O	7	45*	-1	.	.	.	.	.	.	-8	-48	-34	-25	-7
COc1ccc(O)c2c(=O)c3c(OC)cc4c(c3oc12)C1C=COC1O4 (stereo not drawn)	.	23	56*	.	73*	63*	69*	64*	67*	.	.	.	.	.
C1=C(c2c[nH]c3ccccc23)CCN(Cc2ccccc2)C1	-4	-6	6	.	.	.	.	.	.	.	.	.	.	.
CC(CCc1ccccc1)NCCC#N (stereo not drawn)	.	27	56*	.	9	9	8	2	-4	.	.	.	.	.
CC(=O)OC(C)(C)/C=C/C(=O)[C@](C)(O)[C@H]1[C@H](O)C[C@@]2(C)[C@@H]3CC=C4[C@H](C[C@H](O)C(=O)C4(C)C)[C@]3(C)C(=O)C[C@]12C	108*	0	-48	8	.	.	.	.	.	.	.	.	.	.
Cc1ccsc1C(=O)C1CCCN(Cc2cnc(N3CCCC3)s2)C1 (stereo not drawn)	2	-10	-17	.	.	.	.	.	.	.	.	.	.	.
COc1nc2ccccc2c(=O)n1-c1ccc(C)cc1	0	1	-15	2	.	.	.	.	.	.	.	.	.	.
C=CCn1c(O)c(/C=N/N2CCCCC2)c(=O)[nH]c1=O	.	-1	5	.	.	.	.	.	.	.	.	.	.	.

Screening data (PubChem)
